Data on 18 molecules can be found in ChEMBL document CHEMBL2440043, “Synthesis and structure-activity relationship of 2-phenyliminochromene derivatives as inhibitors for aldo-keto reductase (AKR) 1B10” (Bioorg Med Chem, 2013).

Broadly, the IC50 is the concentration that inhibits the measured activity by half. The term inhibition denotes the share of the control response that was lost under treatment. What is called Ki is a measure of affinity in units of concentration, obtained from inhibition or displacement.

Assay [1] concerns the target T1, Aldo-keto reductase family 1 member B10 (Homo sapiens, UniProt O60218). In words: Inhibition of human recombinant N-terminal His6-tagged AKR1B10 expressed in Escherichia coli by fluorescence assay in presence of NADPH.
Target sequence in this assay (O60218 whole entry): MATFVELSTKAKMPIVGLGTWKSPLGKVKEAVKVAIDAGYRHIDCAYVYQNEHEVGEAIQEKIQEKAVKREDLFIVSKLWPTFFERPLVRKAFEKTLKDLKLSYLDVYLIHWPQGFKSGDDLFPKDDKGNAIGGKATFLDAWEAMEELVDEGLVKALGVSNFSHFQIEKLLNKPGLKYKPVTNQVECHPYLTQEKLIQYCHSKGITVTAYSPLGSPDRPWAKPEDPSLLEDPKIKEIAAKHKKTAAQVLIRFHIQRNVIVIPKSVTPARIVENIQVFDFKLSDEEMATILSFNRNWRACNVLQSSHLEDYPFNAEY
The target in assay [2] is T2, Aldo-keto reductase family 1 member B1 (Homo sapiens, UniProt P15121). In words: Inhibition of human recombinant N-terminal His6-tagged AKR1B1 expressed in Escherichia coli by fluorescence assay in presence of NADPH.
For assay [3], the target named is T1, Aldo-keto reductase family 1 member B10. The assay can be described thus: Inhibition of human recombinant N-terminal His6-tagged AKR1B10 expressed in Escherichia coli at 10000 nM by fluorescence assay in presence of NADPH.
Target sequence in this assay (O60218 whole entry, looked up): as the sequence (O60218 whole entry) above
For assay [4], the target named is T2, Aldo-keto reductase family 1 member B1. In words: Inhibition of human recombinant N-terminal His6-tagged AKR1B1 expressed in Escherichia coli at 10000 nM by fluorescence assay in presence of NADPH.
For assay [5], the target named is Aldo-keto reductase family 1 member B10 (Homo sapiens, UniProt O60218, W220Y). In words: Competitive inhibition of human recombinant AKR1B10 W220Y mutant expressed in Escherichia coli using geraniol as substrate by double-reciprocal plot analysis in presence of NADP+. In a few lines:
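Trp220Tyr mutant purified from E. coli; geraniol oxidation with saturating NADP⁺ (0.25 mM) at 25 °C, followed by NADPH fluorescence (ex 340 nm, em 455 nm). Five geraniol levels (50–800 μM) were tested at three inhibitor concentrations. Ki came from slope and intercept replots of double-reciprocal plots; mean of at least three determinations.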

Assay [6] deals with T1, Aldo-keto reductase family 1 member B10. The assay can be described thus: Competitive inhibition of wild-type human recombinant N-terminal His6-tagged AKR1B10 expressed in Escherichia coli using geraniol as substrate by double-reciprocal plot analysis in presence of NADP+. In a few lines:
(§1)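 Purified enzyme from E. coli, assayed by NADP⁺-linked geraniol oxidation at 25 °C. NADPH formation was read by fluorescence (ex 340 nm, em 455 nm). NADP⁺ was saturating at 0.25 mM, with five geraniol concentrations (25–200 μM) and three inhibitor concentrations. Ki came from replots of the slopes and intercepts of double-reciprocal plots; mean of at least three determinations.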
Target sequence in this assay (O60218 whole entry): as above

Assay [7] addresses Aldo-keto reductase family 1 member B10 (Homo sapiens, UniProt O60218, Q303S). The assay can be described thus: Competitive inhibition of human recombinant AKR1B10 Q303S mutant expressed in Escherichia coli using geraniol as substrate by double-reciprocal plot analysis in presence of NADP+. In a few lines:
as §1

Aldo-keto reductase family 1 member B10 (Homo sapiens, UniProt O60218, W220Y), sequence (O60218 whole entry W220Y): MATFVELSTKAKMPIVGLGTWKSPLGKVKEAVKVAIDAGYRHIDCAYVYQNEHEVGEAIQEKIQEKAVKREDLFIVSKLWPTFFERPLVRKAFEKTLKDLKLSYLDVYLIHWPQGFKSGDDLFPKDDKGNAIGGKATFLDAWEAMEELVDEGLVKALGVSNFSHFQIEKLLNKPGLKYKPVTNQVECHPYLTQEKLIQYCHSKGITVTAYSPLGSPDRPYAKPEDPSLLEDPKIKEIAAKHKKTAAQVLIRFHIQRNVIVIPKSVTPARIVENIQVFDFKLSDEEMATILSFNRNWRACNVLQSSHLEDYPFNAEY
Aldo-keto reductase family 1 member B10 (Homo sapiens, UniProt O60218, Q303S), sequence (O60218 whole entry Q303S): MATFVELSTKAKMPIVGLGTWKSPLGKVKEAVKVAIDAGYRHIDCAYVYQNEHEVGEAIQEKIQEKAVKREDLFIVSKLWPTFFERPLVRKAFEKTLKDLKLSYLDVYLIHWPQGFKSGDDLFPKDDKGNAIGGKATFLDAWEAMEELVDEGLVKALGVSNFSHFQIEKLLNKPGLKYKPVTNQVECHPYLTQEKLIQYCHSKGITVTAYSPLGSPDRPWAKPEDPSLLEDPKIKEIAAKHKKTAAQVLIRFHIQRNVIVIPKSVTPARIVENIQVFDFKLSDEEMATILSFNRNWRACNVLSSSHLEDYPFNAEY

Turning to `CCCCNC(=O)c1cc2ccc(O)cc2o/c1=N\c1ccc(OC)cc1`, the half-maximal inhibitory concentration (IC50) amounted to 18 nM in assay [1] and 28 nM in assay [2].

`COc1ccc(/N=c2\oc3c(O)cccc3cc2C(=O)Nc2ccccn2)cc1`: the IC50 in assay [1] and in assay [2] was greater than 10000 nM throughout. Moreover, the inhibition in assay [3] and in assay [4] was less than 30% in each case.

Consider `O=C(Nc1ccccn1)c1cc2ccc(O)cc2o/c1=N\c1ccc(O)cc1`, for which the half-maximal inhibitory concentration (IC50) in assay [1] is 6.8 nM; in assay [2], 24 nM.

For the molecule `COc1ccc(/N=c2\oc3cc(O)ccc3cc2C(=O)NCCCO)cc1`, the concentration for half-maximal inhibition (IC50) was determined as 8.8 nM in assay [1] and 29 nM in assay [2].

For `Cc1ccc(/N=c2\oc3cc(O)ccc3cc2C(=O)Nc2ccccn2)cc1`, the IC50 in assay [1] worked out at 8.6 nM; in assay [2], 26 nM.

On to `O=C(Nc1ccccn1)c1cc2ccc(O)cc2o/c1=N\c1ccc(I)cc1`, for which the IC50 in assay [1] was found to be 13 nM; in assay [2], 12 nM.

`COc1ccc(/N=c2\oc3cc(O)ccc3cc2C(=O)NCC(C)C)cc1`: the 50% inhibitory concentration (IC50) came to 16 nM in assay [1] and 28 nM in assay [2].

Turning to `COc1ccc(/N=c2\oc3cc(O)ccc3cc2C(=O)NCc2ccccc2)cc1`, the figures for the half-maximal inhibitory concentration (IC50) in assay [1] and in assay [2] were 4.7 nM and 24 nM, respectively. Besides, the results for the inhibitory constant (Ki) in assay [5], in assay [6] and in assay [7] were 51 nM, 1.3 nM and 3.8 nM, respectively.

For `O=C(Nc1ccccn1)c1cc2ccc(O)cc2o/c1=N\c1ccccc1`, the half-inhibitory concentration (IC50) in assay [1] came to 12 nM; in assay [2], 34 nM.

In the case of `COc1ccc(/N=c2\oc3ccc(O)cc3cc2C(=O)Nc2ccccn2)cc1`, the IC50 in assay [1] and in assay [2] was greater than 10000 nM each time. The inhibition in assay [3] and in assay [4] was less than 30% each time.

For `COc1ccc(/N=c2\oc3ccccc3cc2C(=O)Nc2ccccn2)cc1`, the inhibition in assay [4] is less than 30%.

In the case of `COc1ccc(/N=c2\oc3cc(O)ccc3cc2C(=O)NCCO)cc1`, the IC50 in assay [1] was 11 nM; in assay [2], 20 nM.

With `O=C(O)Cc1ccc(/N=c2\oc3cc(O)ccc3cc2C(=O)Nc2ccccn2)cc1`, the half-maximal inhibitory concentration (IC50) is 13 nM in assay [1] and 20 nM in assay [2].

Take `COc1ccc(/N=c2\oc3cccc(O)c3cc2C(=O)Nc2ccccn2)cc1`: the inhibition in assay [4] was less than 30%. The IC50 in assay [2] was greater than 10000 nM.

For the molecule `COc1ccc(/N=c2\oc3cc(O)ccc3cc2C(=O)NC2CCCCC2)cc1`, the concentration for half-maximal inhibition (IC50) in assay [1] came to 11 nM; in assay [2], 27 nM.

For `COc1ccc(/N=c2\oc3cc(O)ccc3cc2C(=O)NC(C)C)cc1`, the IC50 in assay [1] came to 9.7 nM; in assay [2], 6.7 nM.

For the molecule `O=C(O)c1ccc(/N=c2\oc3cc(O)ccc3cc2C(=O)Nc2ccccn2)cc1`, the IC50 turned out to be 7.6 nM in assay [1] and 19 nM in assay [2].

Turning to `O=C(Nc1ccccn1)c1cc2ccc(O)cc2o/c1=N\c1ccc(Br)cc1`, the results for the IC50 in assay [1] and in assay [2] were 14 nM and 25 nM, respectively.
